Results reported in ChEMBL document CHEMBL1133473, “Synthesis and antiviral activity of 4-benzyl pyridinone derivatives as potent and selective non-nucleoside human immunodeficiency virus type 1 reverse transcriptase inhibitors” (J Med Chem, 2000).
Where “and” joins values, the source holds several entries; their conditions need not be identical. Equal entries are not always repeated.

Key:
MT4 [1] = test: Cytotoxicity against MT-4 cells infected with HIV-1 AZTres; format: functional; conditions: Homo sapiens
[2] = Cytotoxicity against PBMC cells infected with HIV-1 IIIB strain; format: functional; conditions: Human immunodeficiency virus 1, PBMC
CEM-SS [3] = test: Tested for inhibitory concentration on HIV-I Lai wild type in CEM-SS cell line; format: functional, cell-based; conditions: Homo sapiens
Method in brief: (§1)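 CEM-SS lymphocytic cells infected with 100 TCID50 of HIV-1 LAI, or of the nevirapine-resistant N119 strain carrying an RT codon 181 mutation. Virus adsorbed 30 min, unbound virus removed by two washes, then cells cultured 5 days with serial compound dilutions. Read-out: RT activity of particles released into the supernatant. IC50 from a computer median effect plot of dose-effect data.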

[4] = tested on: Human immunodeficiency virus 1; test: Inhibitory concentration against HIV-1 Bal/Mono; format: functional, organism-based
Method in brief: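 Macrophage-tropic HIV-1 Bal in monocyte-derived macrophages kept serum-free in AIM V medium with 100 U/mL GM-CSF. Virus output measured as supernatant particle-associated RT activity.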

[5] = tested on: Human immunodeficiency virus 1; test: Tested for cytotoxic concentration on HIV-I nevirapine resistant strain.; format: functional
Method in brief: (§2)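 CEM-SS cells, uninfected, cultured 5 days with compound. Compounds were taken from a DMSO solution at 10^-2 M (10^-3 M or lower if insoluble), diluted 1:100 in medium, then serially diluted in medium.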

[6] = Cytotoxicity against PBMC cells infected with HIV-2 D 194; format: functional; conditions: Human immunodeficiency virus 2, PBMC
[7] = tested on: Human immunodeficiency virus 1; test: Tested for inhibitory concentration on HIV-I nevirapine resistant strain.; format: functional, organism-based; method in brief: as §1
[8] = Inhibitory concentration against HIV-2 D 194; format: functional
Method in brief: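 Cell-based antiviral assay against this HIV-2 isolate. Compounds were dissolved in DMSO as 10^-2 M stocks, or 10^-3 M or lower when insoluble, diluted 1% in culture medium, then serially diluted in medium. Virus production was read as reverse transcriptase activity of particles released into the culture supernatant. IC50 was taken from a median-effect plot of the dose-effect data.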

MT4 [9] = test: Cytotoxicity against MT-4 cells infected with HIV-1 IIIB strain; format: functional; conditions: Homo sapiens
[10] = Cytotoxicity against Macrophages infected with HIV-1 Bal/Mono; format: functional; conditions: Human immunodeficiency virus 1
CEM-SS [11] = test: Tested for cytotoxic concentration on HIV-I Lai wild type in CEM-SS cell line; format: functional; conditions: Homo sapiens; method in brief: as §2
[12] = tested on: Human immunodeficiency virus 1; test: Inhibitory concentration against HIV-1 AZTres.; format: functional, organism-based
Method in brief: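 AZT-resistant HIV-1 isolate A018 G910-6 tested in cell culture; virus production measured as RT activity of particles released into the culture supernatant.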

[13] = tested on: Human immunodeficiency virus 1; test: Selectivity index is the ratio of CC50 to IC50; format: functional
[14] = tested on: Human immunodeficiency virus 1; test: Selectivity index is the ratio of CC50 to IC50 against HIV-1 nevirapine resistant strain; format: functional
[15] = molecular target: Human immunodeficiency virus type 1 reverse transcriptase (Human immunodeficiency virus 1, UniProt Q72547); test: Tested for inhibitory concentration on HIV-1 Reverse transcriptase in the presence of poly(c)-oligo-(dG)
Method in brief: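 Recombinant HIV-1 RT purified from yeast, 20-50 nM. Reaction at 37 °C for 10 min in 50 mM Tris-HCl pH 8.0, 5 mM MgCl2, 4 mM DTT, 80 mM KCl, BSA, 0.48 A260 units/mL poly(C)-oligo(dG) (5:1), 2 µM dGTP plus [3H]dGTP. Stopped with cold 10% TCA plus 0.1 M pyrophosphate; precipitates filtered, scintillation counted. Compounds dissolved in DMSO.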

[16] = tested on: Human immunodeficiency virus 1; test: Inhibitory concentration against HIV-1 IIIB strain; format: functional, organism-based
Method in brief: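 MT4 cells infected with HIV-1 IIIB; antiviral effect read as protection from virus-induced cytopathogenicity by MTT. Compounds taken from DMSO stock, diluted in culture medium.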

SMILES | IC50 (CEM-SS [3]) [µM] | CC50 (CEM-SS [11]) [µM] | SI [13] | other results
CCc1c(C)[nH]c(=O)c(NC(C)=O)c1Cc1cc(C)cc(C)c1 | 0.1 | > 10 | >100 | CC50 (MT4 [1]): > 10 µM; CC50 [2]: > 10 µM; IC50 [4]: 0.2 µM; CC50 [5]: > 10 µM; CC50 [6]: > 10 µM; IC50 [7]: > 10 µM; IC50 [8]: > 10 µM; CC50 (MT4 [9]): > 10 µM; CC50 [10]: > 10 µM; IC50 [12]: 0.44 µM
CCc1c(C)nc(OC)c(NC(C)=O)c1C(C)(OC(C)=O)c1cc(C)cc(C)c1 (centres undefined) | 2.5 | > 10 | >4 | –
CCC(=O)Nc1c(Cc2cc(C)cc(C)c2)c(CC)c(C)[nH]c1=O | 4.6 | > 10 | >2 | –
Cc1cn([C@H]2C[C@H](N=[N+]=[N-])[C@@H](CO)O2)c(=O)[nH]c1=O [ZIDOVUDINE] | 0.003 | – | >33333 | –
CCc1c(C)nc(O)c(N)c1C(=O)c1cc(C)cc(C)c1 | 0.006 | > 10 | >1666 | CC50 (MT4 [1]): > 10 µM; CC50 [2]: > 10 µM; IC50 [4]: 0.017 µM; SI [14]: >7; CC50 [5]: > 10 µM; CC50 [6]: > 10 µM; IC50 [7]: 1.3 µM; IC50 [8]: > 10 µM; IC50 [15]: 0.1 µM; CC50 (MT4 [9]): > 10 µM; CC50 [10]: > 10 µM; IC50 [16]: 0.085 µM and 0.02 µM; IC50 [12]: 0.025 µM
CCc1c(C)nc(O)c(NCc2cc(C)c(C)cc2OC)c1Cc1cc(C)cc(C)c1 | 1 | > 1 | – | –
CCC(=O)Nc1c(O)ncc(C)c1Sc1cc(C)cc(C)c1 | 41.4 | – | >2 | –
CCc1c(C)nc(O)c(NC(=O)CN)c1Cc1cc(C)cc(C)c1 | 0.018 | > 100 | >5555 | –
Cc1cc(C)cc(Sc2c(C)cnc(O)c2NC=O)c1 | 6.6 | – | >15 | –
CCOC(=O)Nc1c(O)nc(C)c(CC)c1Cc1cc(C)cc(C)c1 | 0.46 | > 10 | >21 | –
CCOC(=O)Nc1c(O)ncc(C)c1Sc1cc(C)cc(C)c1 | 7.5 | – | >13 | –
CCc1c(C)nc(O)c(NC(=O)C(C)(C)C)c1C(C)(O)c1cc(C)cc(C)c1 (centres undefined) | 12 | > 100 | >8 | –
CCc1c(C)nc(O)c(N)c1Cc1ccccc1 | 0.73 | > 100 | >136 | –
CCc1c(C)nc(O)c(NC(=O)CNC(=O)OC(C)(C)C)c1Cc1cc(C)cc(C)c1 | 6.7 | 86 | 12 | –
CCc1c(C)nc(OC)c2c1C(c1cc(C)cc(C)c1)OC(C(C)(C)C)=N2 (centres undefined) | > 10 | > 10 | – | –
CCc1c(C)nc(O)c(N)c1C(O)c1cc(C)cc(C)c1 (centres undefined) | 1 | > 10 | >10 | CC50 (MT4 [1]): > 10 µM; CC50 [2]: > 10 µM; IC50 [4]: 0.18 µM; SI [14]: >2; CC50 [5]: > 10 µM; CC50 [6]: > 10 µM; IC50 [7]: 4.5 µM; IC50 [8]: > 10 µM; CC50 (MT4 [9]): 10 µM; CC50 [10]: > 10 µM; IC50 [16]: 3.4 µM and 0.69 µM; IC50 [12]: 0.42 µM
CCc1c(C)nc(OC)c(NC(=O)C(C)(C)C)c1Cc1ccccc1 | > 1 | > 1 | – | –
